Test results published in ChEMBL document CHEMBL1177847, “Combating oxidative stress in epilepsy: design, synthesis, quantum chemical studies and anticonvulsant evaluation of 1-(substituted benzylidene/ethylidene)-4-(naphthalen-1-yl)semicarbazides” (Eur J Med Chem, 2010).

Legend:
Mus musculus [1] = assay: Reduction of lipid peroxidation in subcutaneous pentylenetetrazole treated Swiss albino mouse brain assessed reduction of malondialdehyde level per mg of protein at 100 mg/kg, ip after 4 hrs by TBARS assay; format: functional; conditions: route intraperitoneal
How it was run: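 PTZ-treated mice were dosed at 100 mg/kg i.p. and decapitated 4 h after the last injection. Brains were homogenized in four volumes of ice-cold 50 mM Tris-HCl, pH 7.4, and spun at 3000 × g for 15 min. TBARS in the supernatant was read at 532 nm in the upper organic layer and expressed as nmol MDA/mg protein. n = 6, mean ± S.E.M.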

Mus musculus [2] = assay: Restoration of SOD activity in subcutaneous pentylenetetrazole treated Swiss albino mouse brain assessed per mg of protein at 100 mg/kg, ip after 4 hrs; format: functional; conditions: route intraperitoneal
How it was run: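 The ethanol phase of an ethanol/chloroform (5:3) extract of brain supernatant was used, from PTZ-treated mice 4 h after 100 mg/kg i.p. Superoxide was generated by xanthine–xanthine oxidase at pH 10.2 with NBT, 20 min at 25 °C. The reaction was stopped with CuCl2 and read at 560 nm. One unit gives 50% inhibition of NBT reduction; results are expressed as U/mg protein. n = 6.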

Rattus norvegicus [3] = assay: Anticonvulsant activity against subcutaneous pentylenetetrazole-induced seizures in Wistar albino rat at 50 mg/kg, ip after 0.5 hrs; format: functional
Mus musculus [4] = assay: Restoration of GSH peroxidase activity in subcutaneous pentylenetetrazole treated Swiss albino mouse brain assessed per mg of protein at 100 mg/kg, ip after 4 hrs; format: functional; conditions: route intraperitoneal
How it was run: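 Brain homogenate came from PTZ-treated mice 4 h after 100 mg/kg i.p. dosing, using the 10500 × g supernatant. Samples were equilibrated 5 min at 25 °C, started with H2O2, and A340 was followed for 5 min. n = 6.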

Mus musculus [5] = assay: Restoration of GSH level in subcutaneous pentylenetetrazole treated Swiss albino mouse brain assessed per gram of tissue at 100 mg/kg, ip after 4 hrs; format: functional; conditions: route intraperitoneal
How it was run: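 Brains were taken from PTZ-treated mice 4 h after 100 mg/kg i.p. dosing. Tissue was deproteinized with an equal volume of 10% TCA for 2 h at 4 °C and centrifuged at 2000 g for 15 min. The supernatant was mixed with 0.4 M Tris (pH 8.9) containing 0.02 M EDTA, and 0.01 M DTNB was added before spectrophotometric reading. n = 6.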

Mus musculus [6] = assay: Neurotoxicity in ip dosed Swiss albino mouse assessed as minimum dose required to cause impair in motor coordination after 4 hrs by rotarod test; format: toxicity, organism-based; conditions: in vivo
How it was run: (§1)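 Rotarod motor-impairment test in male Swiss albino mice dosed i.p. at 30, 100 or 300 mg/kg in 5% gum acacia/water. Mice that fell off the rotating rod within 30 s during pretraining were excluded. The dose at which animals fell off was recorded at 0.5 and 4 h.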

Rattus norvegicus [7] = assay: Anticonvulsant activity against subcutaneous pentylenetetrazole-induced seizures in Wistar albino rat at 50 mg/kg, ip after 0.25 hrs; format: functional; conditions: route intraperitoneal
Mus musculus [8] = assay: Anticonvulsant activity against subcutaneous pentylenetetrazole-induced seizures in ip dosed Swiss albino mouse assessed as minimum effective dose after 0.5 hrs; format: functional; conditions: read-out: MED
How it was run: (§2)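 Male Swiss albino mice (18–25 g) were dosed i.p. with the compound in 5% gum acacia/water at 30, 100 or 300 mg/kg. Thirty minutes later they received PTZ 85 mg/kg (CD97) and were watched for seizures over 4 h. Readings at 0.5 and 4 h gave the lowest dose active in half or more of the animals. Myoclonic jerks were noted separately.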

Mus musculus [9] = assay: Anticonvulsant activity against maximal electroshock-induced seizures in ip dosed Swiss albino mouse assessed as minimum effective dose after 0.5 hrs; format: functional; conditions: read-out: MED
How it was run: (§3)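 Male Swiss albino mice (18–25 g) received the compound suspended in 5% gum acacia/water, i.p. at 30, 100 and 300 mg/kg (one to four animals per dose). Maximal electroshock was applied at 0.5 and 4 h. Protection meant abolition of the hind limb tonic extensor component. The lowest dose protecting half or more of the mice was recorded.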

Mus musculus [10] = assay: Anticonvulsant activity against maximal electroshock-induced seizures in ip dosed Swiss albino mouse assessed as minimum effective dose after 4 hrs; format: functional; conditions: read-out: MED; how it was run: as §3
Mus musculus [11] = assay: Neurotoxicity in ip dosed Swiss albino mouse assessed as minimum dose required to cause impair in motor coordination after 0.5 hrs by rotarod test; format: toxicity, organism-based; conditions: in vivo; how it was run: as §1
Mus musculus [12] = assay: Anticonvulsant activity against subcutaneous pentylenetetrazole-induced seizures in ip dosed Swiss albino mouse assessed as minimum effective dose after 4 hrs; format: functional; conditions: read-out: MED; how it was run: as §2
Rattus norvegicus [13] = assay: Anticonvulsant activity against subcutaneous pentylenetetrazole-induced seizures in Wistar albino rat at 50 mg/kg, ip after 1 hr; format: functional
Rattus norvegicus [14] = assay: Anticonvulsant activity against subcutaneous pentylenetetrazole-induced seizures in Wistar albino rat at 50 mg/kg, ip after 2 hrs; format: functional

`COc1cc(/C=N/NC(=O)Nc2cccc3ccccc23)cc(OC)c1OC` gave an Activity (Mus musculus [1]) of 1.87 nmol, an Activity (Mus musculus [2]) of 1.77 U and an Activity (Rattus norvegicus [3]) of 100%. The Activity (Mus musculus [4]) was 1.97 U, the Activity (Mus musculus [5]) was 24.56 µg and the Activity (Mus musculus [6]) was 300 mg/kg. The Activity (Rattus norvegicus [7]) was 25%, the minimal effective dose (Mus musculus [8]) was 100 mg/kg and the minimal effective dose (Mus musculus [9]) was 100 mg/kg. It also gave a minimal effective dose (Mus musculus [10]) of 100 mg/kg, an Activity (Mus musculus [11]) of 300 mg/kg and a minimal effective dose (Mus musculus [12]) of 100 mg/kg. It also gave an Activity (Rattus norvegicus [13]) of 75% and an Activity (Rattus norvegicus [14]) of 50%.
